Assay outcomes from PubChem BioAssay.
This is a sample that favours compounds with a hit; in the whole collection about 2.2% have one here.
V-ATPase pH: alters yeast V-ATPase proton transport; hit rate 0.37% among 350,000; AID 504577; response, % at 10 µM; S. cerevisiae, pHLuorin cytosolic pH fluorescence; in the data active = response mostly above about 7.3%, no sharp cut-off; inactive = mostly below about 5.4%; note: actives read high
NRP1-CendR mod: alters CendR peptide binding to human NRP-1 | O14786 | hit rate 0.85% among 360,000 | FAM-RPARPAR peptide binding to NRP-1, fluorescence polarization | AID 602438 | inhibition, % at 25 µM;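 active = inhibition or corrected inhibition above about 18%, plus a signal ratio from 0.5 to 1.5, limit read from the data, passing the limit was not always enough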
ASAP1 GAP inh: ASAP1 ArfGAP inhibition. ASAP1-stimulated ARF1 GTP hydrolysis, GDP FP detection. inhibition, % at 16.5 µM. Q9ULH1. hit rate 0.19% among 360,000; in the data active = inhibition above about 25%;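 note: 0% = vehicle with enzyme and substrate and 100% = no enzyme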
Target sequence (Q9ULH1 325-724 limits assumed): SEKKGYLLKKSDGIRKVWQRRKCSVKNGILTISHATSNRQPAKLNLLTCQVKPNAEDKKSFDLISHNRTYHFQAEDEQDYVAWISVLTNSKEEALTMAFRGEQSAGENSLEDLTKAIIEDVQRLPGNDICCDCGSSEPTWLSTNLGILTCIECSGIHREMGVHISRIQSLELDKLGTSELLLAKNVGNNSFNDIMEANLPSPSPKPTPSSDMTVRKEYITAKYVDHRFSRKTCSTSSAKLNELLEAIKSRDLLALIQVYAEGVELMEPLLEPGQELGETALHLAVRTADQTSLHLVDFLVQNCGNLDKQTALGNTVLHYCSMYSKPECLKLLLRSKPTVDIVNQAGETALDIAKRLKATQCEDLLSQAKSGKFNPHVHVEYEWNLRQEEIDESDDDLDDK
ARFGAP1 inhibitor: inhibits rat ARF GTPase activating protein 1; Q62848; Arfgap1-stimulated ARF1 GTP hydrolysis, GDP FP detection; inhibition, % at 16.5 µM; hit rate 0.26% among 360,000; AID 651572;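 active = inhibition above a per-plate limit, mean inhibition of low control wells plus 3 SD, cut at about 25% in these data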;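 note: 0% = DMSO wells with enzyme and 100% = wells lacking Arfgap1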
Target sequence (Q62848 1-136 limits assumed): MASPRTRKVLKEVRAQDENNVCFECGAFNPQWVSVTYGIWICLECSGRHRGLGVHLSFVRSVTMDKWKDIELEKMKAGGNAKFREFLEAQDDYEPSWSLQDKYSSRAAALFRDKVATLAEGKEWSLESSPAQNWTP
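System: truncated rat Arfgap1 GAP domain / Benchmarks: high control wells lacking Arfgap1, low control full reaction with DMSO / Times: compound-enzyme preincubation 20 min, reaction 120 min, detection 60 min, 25 °C / Repeats: one replicate per compound / Also added: human ARF1(Δ1-17)-GTP substrate / Measured by: Tracer-displacement fluorescence polarization with EDTA stop, 620/688 nm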
Exocytosis inh: lytic granule exocytosis inhibition | TALL-104 LAMP-1 surface exposure, flow cytometry; cells stimulated with thapsigargin and PMA | inhibition, % at 10 µM | hit rate 0.66% among 360,000 | AID 651702;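 active = inhibition above about 55%, limit read from the data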
* marks the source's active call; other numbers are inactive results; . = not tested or not shown.

SMILES | V-ATPase pH | NRP1-CendR mod | ASAP1 GAP inh | ARFGAP1 inhibitor | Exocytosis inh
Cc1ccc(S(=O)(=O)NNC(=O)C(=O)NNS(=O)(=O)c2ccc(C)cc2)cc1 | -1 | 17 | 2 | -8 | 2
CC(O)(c1cccnc1)c1nc(-c2cccc(C#N)c2)cs1 (configuration not stated) | . | -7 | -16 | 5 | 5
C=CS(=O)(=O)N(C(=C)C(=O)OC)S(C)(=O)=O | . | . | 1 | 0 | .
CCOC(=O)C[C@H]1c2cc(F)ccc2S(=O)(=O)N1C1CCCCC1 | 1 | 26* | 6 | 4 | -4
CC(OC(=O)C1CCCC1)C(=O)Nc1ncc(Cl)cc1Cl (configuration not stated) | 1 | 22* | 7 | 4 | 0
COC(=O)[C@]12C[C@H](CC(=O)NCc3cccs3)C(=O)N(Cc3ccccc3)C1=C[C@H](C(C)(C)C)O[C@@H]2C | . | . | 9 | -4 | .
COc1ccc(S(=O)(=O)NCCC(=O)NCc2ccc(F)cc2)cc1 | -1 | -1 | 0 | 9 | -3
COC(=O)c1cc2c(c3c4ccccc4n(S(=O)(=O)c4ccccc4)c13)C(=O)N(Cc1ccc(C(F)(F)F)cc1)C2 | . | . | 0 | -7 | .
O=C(Nc1cccc(C(F)(F)F)c1)C1CCN(S(=O)(=O)c2cccnc2)CC1 | 1 | 7 | 3 | 1 | 4
CC[C@H](C)[C@@H](COC=O)NC(=O)[C@H]1O[C@@H](n2ccc(N)nc2=O)[C@H](O)[C@@H]1O | . | 31* | 7 | -4 | -2
COc1cc(C(=O)n2nc(C)cc2C)ccc1O | 1 | 33* | -8 | -3 | 1
CSc1cccc(CN2CCC(CO)(Cc3cccc(C(F)(F)F)c3)CC2)c1 | -3 | 30* | 8 | 0 | 5
CC1(C)CC(=O)C(C=Nc2ccc(Cl)cn2)=C(O)C1 | 5 | 5 | 2 | -6 | 1
COc1ccc(CNC(=O)CCNS(=O)(=O)c2ccc(Cl)cc2)cc1 | -1 | 28* | 8 | -7 | -10
CCN1/C(=C/c2ccc3cc(C)cc(C)c3[n+]2CC)Sc2cc(C)ccc21 | 9 | -221 | 11 | 9 | 77*
C[C@H](O)[C@@H]1CN2CCc3c([nH]c4c(-c5ccccc5)cccc34)[C@@H]2C[C@@H]1N(C)C(=S)NCCc1ccccc1 | . | . | 6 | 5 | .
CCOC(=O)CNc1ccc2c(c1)OCO2 | 0 | 34* | 1 | -7 | 0
Cc1ccccc1OC(C)C(=O)Nc1ccc(S(=O)(=O)N2CCCC2)cc1 (configuration not stated) | -6 | 0 | -8 | 9 | -2
COc1ccc(-c2[nH]ncc2CN(C)C(C)c2cccs2)c(F)c1 (configuration not stated) | 0 | -9 | -12 | 1 | 0
Cc1[nH]c(-c2ccco2)nc1C(=O)O | 23* | -11 | 6 | 11 | 0
CC(NC(=O)COC(=O)C1(C)CC1(Cl)Cl)c1ccccc1 (configuration not stated) | 1 | -14 | -14 | 3 | -6
Cc1ccc2nc(-c3ccc(NC(=S)NCC(C)(C)CN(C)C)cc3)sc2c1 | 0 | 2 | -10 | 8 | 56*
O=C(Nc1ccccc1)Nc1sccc1-c1nc2ccccc2s1 | 0 | -31 | -3 | 4 | 1
O=C(Cc1cccc(NC(=O)C2CCCN(C(=O)C3CCCC3)C2)c1)Nc1cccc(C(=O)N2CCCCC2)c1 (configuration not stated) | -1 | 4 | 14 | -5 | -2
COc1ccc(NC(=O)c2oc3ccccc3c2NC(=O)C2CC2)cc1OC | -2 | 30* | -2 | 18 | 7
SMILES | V-ATPase pH | NRP1-CendR mod | ASAP1 GAP inh | ARFGAP1 inhibitor | Exocytosis inh
Cn1nc([N+](=O)[O-])c(C(C#N)c2nc3ccccc3n2C)c(Cl)c1=O (configuration not stated) | 0 | 28* | -10 | -4 | 71*
Cn1c2ccccc2c2cc(/C=N/NC(=O)c3ccc(O)cc3O)ccc21 | -5 | 1 | . | . | 15
CCN(CC)CCN1CCN(c2cnc(C)cn2)CC1 | . | 23* | 7 | -6 | 1
O=C(Nc1ccc2c(c1)ncn2-c1ccccc1)c1ccco1 | 7 | 8 | 0 | 11 | 0
COc1ccccc1NC(=O)CCC(=O)Nc1cc(OC)c(NC(=O)c2cccs2)cc1OC | 0 | -2 | 9 | 11 | -3
CC(=O)Nc1nnc(CCS(=O)(=O)c2ccc(C)cc2)s1 | 23* | 11 | -11 | -13 | 0
COc1ccc(/C=C2\SC(=S)N(CCC(=O)NC3CCCC3)C2=O)cc1OC | -3 | 22* | 3 | -5 | 1
CC(C)(C)NC(=O)C(c1cccs1)N(C(=O)c1csnn1)c1cccc(F)c1 (configuration not stated) | -4 | -3 | 3 | 4 | -3
COC(=O)[C@]12C[C@H](CC(=O)N3CCCCC3)C(=O)N(Cc3ccc4c(c3)OCO4)C1=C[C@H](C(C)(C)C)O[C@@H]2C | . | . | -6 | 2 | .
CC(=NNC(=S)N1CCCCC1)c1cccc(C)n1 | -3 | 9 | 11 | 4 | -5
O=C(Nc1ccc(N2CCOCC2)cc1)c1cc(-n2cnnc2)ccc1Cl | -1 | 26* | 1 | 3 | -3
CN(Cc1nc(-c2ccccn2)no1)S(=O)(=O)c1ccc(Br)cc1 | 8 | 28* | -1 | -9 | 0
Cc1ccc(-c2nnn(CC(=O)N(CC(=O)NC3CCCCC3)c3ccc(F)c(Cl)c3)n2)o1 | 1 | 29* | -4 | 9 | 26
O=C1C(Nc2ccccc2)=C/C(=N/S(=O)(=O)c2cccs2)c2ccccc21 | -6 | 22 | . | . | 75*
COCCNC(=S)N(CCc1c(C)[nH]c2ccc(C)cc12)Cc1ccco1 | -1 | -1 | -13 | -2 | 5
COC(=O)CCC(=O)OC1(C)C(=O)C=C2C=C(C3CC3)N(CCc3ccccn3)C=C2C1=O (configuration not stated) | 2 | 30* | 1 | -14 | 6
CCc1ccc(S(=O)(=O)/N=C2\C=C(Nc3ccc(C(=O)O)cc3)C(=O)c3ccccc32)cc1 | -3 | 8 | -1 | -9 | -7
Cc1nc(SC(C)C(=O)NCC2CCCO2)c2cc(-c3ccccc3)sc2n1 (configuration not stated) | 0 | 4 | -1 | -2 | 4
COc1ccccc1CCNC(=O)c1ccc2nc[nH]c2c1 | -3 | -1 | 7 | -4 | -6
Cc1c(NC(=O)Cn2nc(C(=O)O)c3ccccc3c2=O)c(=O)n(-c2ccccc2)n1C | -2 | 15 | 1 | -1 | -1
COc1ccc(C(=O)/C=C2/C(=O)Nc3ccccc32)cc1OC | 3 | 39* | -5 | -6 | -13
COc1cccc2c(=O)c3cccc(N)c3[nH]c12 | 2 | 33* | -12 | -2 | 1
C#CCOCCOCCOCCNc1nc(N2CCN(C(=O)Cn3cc(CCO)nn3)CC2)nc(N2CCN(C(=O)[C@H]([C@@H](C)CC)n3cc(CCCN=C(N)N)nn3)CC2)n1 | 2 | -1 | 5 | 9 | -1
COc1ccc(C2SCC(C(=O)O)N2C(C)=O)cc1OC (configuration not stated) | -1 | 7 | -2 | 27* | 0
CCC1Oc2ccc(C)cc2N(CC(=O)NC2CCCCC2)C1=O (configuration not stated) | 1 | 16 | -3 | 1 | 3
Cc1ccc(NC2C(=O)NC(=O)NC2=O)cc1 | -1 | 10 | 32* | 17 | 1
O=C(COC(=O)c1cccnc1Cl)Nc1cc(S(=O)(=O)N2CCCCCC2)ccc1Cl | 0 | 2 | 15 | -3 | 6
CCCNC(=O)[C@H]1N2C(=O)c3c(ccc(OC)c3OC)C2SC1(C)C (some centres not stated) | 2 | 28* | 2 | 3 | -5
Fc1ccc(-n2nnc(-c3cccnc3)n2)cc1 | 0 | 27* | 3 | -2 | 0
COc1ccc2oc(C(=O)OCC(=O)N3C(C)CCCC3C)c(C)c2c1 (configuration not stated) | 2 | 4 | 8 | -2 | -2
